We go through 23 molecules from ChEMBL document CHEMBL1165885, “Synthesis and cyclooxygenase inhibitory activities of some N-acylhydrazone derivatives of isoxazolo[4,5-d]pyridazin-4(5H)-ones” (Eur J Med Chem, 2010).

Structures are written as SMILES.

In this test the target is T1, Prostaglandin G/H synthase 1 (Ovis aries) (UniProt P05979).
T1 sequence (whole entry): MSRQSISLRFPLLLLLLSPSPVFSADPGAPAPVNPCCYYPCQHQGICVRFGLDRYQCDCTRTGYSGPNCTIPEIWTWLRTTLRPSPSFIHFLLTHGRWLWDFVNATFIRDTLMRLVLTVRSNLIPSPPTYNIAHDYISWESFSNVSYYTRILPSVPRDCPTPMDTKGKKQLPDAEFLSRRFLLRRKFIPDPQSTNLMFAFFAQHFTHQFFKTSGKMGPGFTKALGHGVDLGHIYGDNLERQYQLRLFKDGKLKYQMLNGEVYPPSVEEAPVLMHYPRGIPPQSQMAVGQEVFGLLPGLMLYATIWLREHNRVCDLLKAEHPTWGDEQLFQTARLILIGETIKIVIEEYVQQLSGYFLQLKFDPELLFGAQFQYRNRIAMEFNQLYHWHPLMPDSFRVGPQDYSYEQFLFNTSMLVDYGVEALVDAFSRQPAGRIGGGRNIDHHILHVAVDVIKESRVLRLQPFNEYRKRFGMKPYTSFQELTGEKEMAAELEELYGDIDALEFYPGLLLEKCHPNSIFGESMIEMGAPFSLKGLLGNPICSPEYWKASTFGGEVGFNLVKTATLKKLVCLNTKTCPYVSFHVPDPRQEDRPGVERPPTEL
Put plainly: Inhibition of sheep COX1 assessed as PGE2 level at 50 uM by ELISA. A digest of the protocol:
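Ovine COX-1 preincubated 10 min at 37 °C in 100 mM Tris-HCl pH 8.0 with 1 µM heme. Compounds in DMSO, diluted in 100 mM potassium phosphate pH 7.4. Arachidonic acid added to 100 uM final; stopped after 2 min with 1 M HCl. PGE2 measured by competitive ELISA with AChE tracer and Ellman's reagent at 412 nm against a PGE2 standard curve. Expressed as % of solvent control; duplicate, two independent experiments.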

In general, inhibition refers to the change of the read-out against control, counted positive when it falls. With `Cc1noc2c(Cc3ccccc3)nn(CC(=O)N/N=C\c3ccc(Cl)cc3)c(=O)c12`, the inhibition was 39.6%. The result for `Cc1ccc(/C=N\NC(=O)Cn2nc(Cc3ccccc3)c3onc(C)c3c2=O)cc1` reads 62.1%; that for `COc1ccc2c(c1)c(CC(=O)O)c(C)n2C(=O)c1ccc(Cl)cc1`, 78%.

Turning to `Cc1noc2c(Cc3ccccc3)nn(CC(=O)N/N=C\c3ccccc3[N+](=O)[O-])c(=O)c12`, the inhibition was found to be 59%. The result for `Cc1noc2c(Cc3ccccc3)nn(CC(=O)N/N=C\c3ccc([N+](=O)[O-])cc3)c(=O)c12` reads 40.7%. The value for `Cc1noc2c(Cc3ccccc3)nn(CC(=O)N/N=C\c3cccc(Cl)c3)c(=O)c12` was 36.3%; that for `Cc1noc2c(Cc3ccccc3)nn(CC(=O)N/N=C\c3ccc(F)cc3)c(=O)c12` was 54%. Consider `Cc1noc2c(Cc3ccccc3)nn(CC(=O)N/N=C\c3cccc(F)c3)c(=O)c12`, for which the inhibition amounted to 83%.

Consider `Cc1noc2c(Cc3ccccc3)nn(CC(=O)N/N=C\c3ccccc3Br)c(=O)c12`, for which the inhibition is 52.8%. The result for `COc1ccc(/C=N\NC(=O)Cn2nc(Cc3ccccc3)c3onc(C)c3c2=O)cc1` reads 46.3%.

On to `Cc1noc2c(Cc3ccccc3)nn(CC(=O)N/N=C\c3ccc(Br)cc3)c(=O)c12`, for which the inhibition is 50.6%. The result for `Cc1noc2c(Cc3ccccc3)nn(CC(=O)N/N=C\c3ccc(C(F)(F)F)cc3)c(=O)c12` reads 64%. With `Cc1noc2c(Cc3ccccc3)nn(CC(=O)N/N=C\c3ccccc3C(F)(F)F)c(=O)c12`, the inhibition is 51%. The result for `Cc1noc2c(Cc3ccccc3)nn(CC(=O)N/N=C\c3ccccc3)c(=O)c12` reads 50.6%; that for `Cc1noc2c(Cc3ccccc3)nn(CC(=O)N/N=C\c3cccc(C(F)(F)F)c3)c(=O)c12`, 47.1%. The value for `Cc1noc2c(Cc3ccccc3)nn(CC(=O)N/N=C\c3cccc(Br)c3)c(=O)c12` was 42.9%. `Cc1noc2c(Cc3ccccc3)nn(CC(=O)N/N=C\c3ccccc3Cl)c(=O)c12`: the inhibition worked out at 52.8%. In the case of `COc1cccc(/C=N\NC(=O)Cn2nc(Cc3ccccc3)c3onc(C)c3c2=O)c1`, the inhibition was 55.2%.

In the case of `Cc1cccc(/C=N\NC(=O)Cn2nc(Cc3ccccc3)c3onc(C)c3c2=O)c1`, the inhibition worked out at 61%. The value for `Cc1noc2c(Cc3ccccc3)nn(CC(=O)N/N=C\c3cccc([N+](=O)[O-])c3)c(=O)c12` was 39.6%; that for `Cc1ccccc1/C=N\NC(=O)Cn1nc(Cc2ccccc2)c2onc(C)c2c1=O` was 46.9%; that for `COc1ccccc1/C=N\NC(=O)Cn1nc(Cc2ccccc2)c2onc(C)c2c1=O` was 65%. The value for `Cc1noc2c(Cc3ccccc3)nn(CC(=O)N/N=C\c3ccccc3F)c(=O)c12` was 41.8%.
